Article PMC4184705 (Pharmacology Research & Perspectives, 2014)

Legend:
[1] = Safety: adverse event reports and clinical laboratory assessments; assay type: in vivo, human
In short: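 Open-label parallel-group study in postmenopausal women with osteoporosis, randomised 2:1. […] Group B received midazolam only. Adverse events recorded at any time through day 47 follow-up. Clinical laboratory tests at screening (21 days pre-treatment) and day 17. All treated subjects analysed.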

[2] = 2 mg oral midazolam dose; sample collection at 0.25 h; ref Winter et al. [2013]; cited from earlier work
[3] = Plasma midazolam pharmacokinetics after 2 mg oral doses on day 1 and day 16; conditions: for AUC(0-t) / AUC(0-inf) / Cmax / half-life: human, plasma; for AUC(0-inf): AUCinf; for half-life: t1/2, Group B (midazolam alone)
CYP3A4 [4] = assay type: in vivo, human; conditions: single 60 mg SC dose of denosumab; postmenopausal women with osteoporosis
[5] = Serum denosumab concentration by validated ELISA; assay type: in vivo, human; conditions: day 16 (14 days after a 60 mg SC dose); Group A
RANKL = assay: Serum C-telopeptide; assay type: in vivo, human; conditions: Group A; denosumab 60 mg SC on day 2
[6] = 60 mg SC dose; ref Bekker et al. [2004]; cited from earlier work
CYP3A4 [7] = conditions: healthy volunteers; ref Gupta et al. [2012]; cited from earlier work
[8] = Group A (midazolam + denosumab), N = 17
[9] = Group B (midazolam alone), period effect, n = 8
[10] = po, 2 mg, Group B (midazolam alone), day 1, 2 mg oral, mean (SD), N = 8
[11] = po, 2 mg, Group B (midazolam alone), day 16, 2 mg oral, mean (SD), N = 8

For `Cc1ncc2n1-c1ccc(Cl)cc1C(c1ccccc1F)=NC2` [midazolam], the somnolence incidence ([1]; Group A, day 1 (prior to administration of denosumab), 7 of 19 subjects) was 37%, the somnolence incidence ([1]; Group B, day 1, 2 of 8 subjects) was 25% and the somnolence incidence ([1]; day 16 (after the second midazolam dose)) was “no subjects”. The somnolence incidence ([1]; days 2 to 15) was “no subjects”, the “changes in clinical laboratory values from baseline” value ([1]; screening to day 17) was “unremarkable” and the “deaths, withdrawal due to adverse events, serious adverse events” value ([1]; whole study) was “No deaths, withdrawal due to adverse events, or serious adverse events”. For the same compound, the “mean Cmax” value [2] was 11.9 ng/mL, the “AUC0–inf, ratio of day 16/day 1, LS mean” value [3, 8] was 1.02 and the “AUC0–t, ratio of day 16/day 1, LS mean” value [3, 8] was 1.02. For the same compound, the “Cmax, ratio of day 16/day 1, LS mean” value [3, 8] was 1.04, the AUCinf ([3]; Group A, day 1, midazolam 2 mg oral, mean (SD), N = 17) was 35.6 (16.4) ng·h/mL and the Tmax ([3]; Group B (midazolam alone), day 16, 2 mg oral, median (range), N = 8) was 0.5 (0.5–1.0) hr. The “AUC0–inf, point estimate for the ratio of the least square means (day 16/day 1)” value [3, 9] was 0.98, the “AUC0–t, point estimate for the ratio of the least square means (day 16/day 1)” value [3, 9] was 0.98 and the “Cmax, point estimate for the ratio of the least square means (day 16/day 1)” value ([3]; Group B (midazolam alone), period effect, n = 8, 90% CI 0.82 to 1.33) was 1.05. It also gave an AUC(0-t) ([3]; oral) of 31 ng·h/mL, an AUC(0-t) ([3]; po, 2 mg) of 30.4 ng·h/mL and an AUC(0-inf) [3, 10] of 31 ng·h/mL. The AUC(0-inf) [3, 11] was 29.3 ng·h/mL, the Cmax [3, 10] was 11.3 ng/mL and the Cmax [3, 11] was 10.9 ng/mL. It also gave a half-life ([3]; po, 2 mg, day 1, 2 mg oral, mean (SD), N = 8) of 6.2 h and a half-life ([3]; po, 2 mg, day 16, 2 mg oral, mean (SD), N = 8) of 6.22 h.

In the case of “denosumab: fully human monoclonal immunoglobulin G2 (IgG2) that binds to and neutralizes RANKL activity”, the “effect on CYP3A4 activity (based on midazolam pharmacokinetics)” value (CYP3A4 [4]) is reported as “no effect”, the “serum denosumab concentration, mean (SD)” value [5] is reported as 5790 (1800) ng/mL and the “sCTX concentrations on day 16 lower than those on day 2, on average” value (RANKL) is reported as about 81%. The “time by which maximal pharmacodynamic effects are observed” value [6] was at most 1 week.

In the case of `C[C@@H]1CCN(C(=O)CC#N)C[C@@H]1N(C)c1ncnc2[nH]ccc12` [tofacitinib], the “effects on CYP3A4 activity (midazolam pharmacokinetics)” value (CYP3A4 [7]) is listed as “lack of effects”.
